Runt-SMMHC FRET: inhibitors of human RUNX1 Runt domain binding to CBFb-SMMHC; Cerulean-Runt/Venus-CBFb-SMMHC FRET ratio 530/480, 1 h; AID 1434; inhibition, % at 20 µM; 220,000 compounds, 0.74% hits; Q01196+Q13951;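 active = mean inhibition across duplicate retests at 20 µM reaching about 50%, limit read from the data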;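 also: inhibitors lower the FRET ratio by blocking Runt binding to CBFb-SMMHC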
Hck Nef HTS: blocks Nef-activated human Hck kinase; P08631; 220,000 compounds, 0.68% hits; Recombinant Hck-YEEI plus Nef, Z-Lyte FRET kinase assay; inhibition, % at 20 µM;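 active = Hck-Nef kinase inhibition above about 50%, limit read from the data; inactive = inhibition below that limit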
Target sequence (P08631 whole entry, looked up): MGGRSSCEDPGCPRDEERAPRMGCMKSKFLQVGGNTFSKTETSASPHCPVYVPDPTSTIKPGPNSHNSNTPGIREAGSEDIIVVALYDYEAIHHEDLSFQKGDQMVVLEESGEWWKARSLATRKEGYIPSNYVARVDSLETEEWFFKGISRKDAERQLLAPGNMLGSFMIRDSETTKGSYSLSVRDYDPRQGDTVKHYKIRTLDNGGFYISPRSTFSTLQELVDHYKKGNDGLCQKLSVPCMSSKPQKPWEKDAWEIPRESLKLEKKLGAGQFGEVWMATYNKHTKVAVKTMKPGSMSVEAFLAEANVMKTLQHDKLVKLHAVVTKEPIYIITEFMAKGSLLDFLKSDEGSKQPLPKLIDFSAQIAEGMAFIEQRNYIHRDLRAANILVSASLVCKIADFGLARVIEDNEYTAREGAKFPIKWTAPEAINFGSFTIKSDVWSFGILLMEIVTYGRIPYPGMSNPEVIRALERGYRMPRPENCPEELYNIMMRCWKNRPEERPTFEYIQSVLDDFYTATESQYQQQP
CaV13 ICDI inh: Disruptors of the CACNA1D IQ motif to Ca2+-dependent inactivation inhibitor domain association, primary screening, Förster resonance energy transfer in intact living …; HEK cells, CFP/YFP FRET ICDI-IQ, plate reader, 10 min; percent FRET-ratio fall versus neutral wells; inhibition, % at 12.3 µM; 340,000 compounds, 0.098% hits; AID 743397;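 active = mean replicate inhibition of at least 30% and at least 1% of replicates passing that level; inconclusive = only one of the two criteria is met; inactive = neither criterion is met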
RanGTP-Impb inh: inhibitors of RanGTP-importin-beta interaction, primary screen, biochemical, FRET, CFP-Ran, YFP-importin-beta, homogeneous. inhibition, % (test concentration not listed). 300,000 compounds, 1.1% hits. cell-free CFP-Ran/YFP-importin-beta FRET ratio;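 active = more than half of the replicate wells show a fall in the fluorescence ratio signal beyond about 16%, limit read from the data, passing the limit was not always enough; inconclusive = exactly half of the replicate wells pass the set limit; inactive = fewer than half of replicates pass the limit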
Runt-CBFb FRET: inhibitors of human RUNX1 Runt domain binding to CBFb; inhibition, % at 20 µM; Q01196+Q13951; AID 1496; Cerulean-Runt/Venus-CBFb FRET ratio 530/480, 1 h; 220,000 compounds, 0.46% hits;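 active = inhibition over about 50% at 20 µM in the single-dose screen, limit read from the data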
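Doses: 20 µM compound in 1% DMSO | Material: Cerulean-labeled Runt domain protein | Amount: Each fluorescent fusion protein 100 nM | Schedule: Two 1 h room-temperature incubations shielded from light | Measured by: FRET fluorescence | Evaluation: Loss of energy transfer signal | Controls: Unlabeled CBFb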
Hck-Nef confirm: confirmation of Hck-Nef kinase inhibitors; 1,300 compounds, 28% hits; calls only at 10 µM; Recombinant Hck-YEEI:Nef, Z-Lyte FRET kinase assay; shares compounds with Hck Nef HTS;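 active = average inhibition of at least 50%, with Z-scores no higher than 3 in both the phospho-tyrosine peptide and fluorescence counterscreens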
Hits are given with their value; . = inactive; ? = inconclusive; / = no result shown; + = active, no number. In the library only some 1.5% were active in any assay of this set; here they are far more common.

SMILES	Runt-SMMHC FRET	Hck Nef HTS	CaV13 ICDI inh	RanGTP-Impb inh	Runt-CBFb FRET	Hck-Nef confirm
COC(=O)c1cc2c(s1)-c1cc(F)ccc1OC2	.	.	.	.	.	/
Cc1cc(NC(=O)c2ccc(S(=O)(=O)N3CCOCC3)cc2)no1	.	.	.	.	.	/
CCCNc1cc(C)c(C#N)c2nc3ccccc3n12	.	.	/	/	.	/
O=CNn1cnc2c(oc3nc(-c4ccccc4)cc(-c4ccco4)c32)c1=O	.	55	.	.	.	.
CCOC(=O)c1c(C)n(C)c2ccc(OCC(O)CN3CCC(C)CC3)cc12 (stereo unspecified)	.	.	40	.	.	/
Cc1[nH]c2ccccc2c1/C=N/Nc1ccccn1	.	65.3	.	.	.	+
O=C(CCCN1C(=O)/C(=C/c2ccco2)SC1=S)Nc1cccc(C(=O)O)c1	.	82	.	.	.	.
CCC(=O)Nc1sc2c(c1C(N)=O)CCN(C(C)=O)C2	.	.	.	.	/	/
O=C/C(=C\Nc1ccc(Cl)cn1)c1nc2cc(Cl)ccc2o1	.	.	.	.	.	/
CCN1/C(=C\C=C2\C(=O)N(C)C(=S)N2C)Sc2ccccc21	.	72	.	.	.	.
COc1cc2[nH]c(=O)n(CCC(=O)N3CCN(c4cccc(C)c4C)CC3)c(=O)c2cc1OC	.	74.1	.	.	.	.
COc1ccc(CCNC(=O)COC(=O)C23CC4CC(CC(C4)C2)C3)cc1	.	.	.	.	.	/
CC(=O)OCC1=C(C(=O)O)N2C(=O)C(NC(=O)C(C)Cn3nc(C)c(Cl)c3C)C2SC1 (stereo unspecified)	.	69.7	.	.	.	.
O=C(O)c1ccc(Nc2ncnc3scc(-c4ccccc4)c23)cc1	.	.	.	.	.	/
CCn1c(-c2ccc(C)cc2)n[nH]c1=S	.	.	.	.	.	/
COc1ccc(-n2nc(C(=O)Nc3ccc(OC)c(OC)c3)c3c4ccccc4n(C)c3c2=O)cc1	.	89.4	.	.	.	+
Oc1ccc(Nc2ccnc3cc(Cl)ccc23)cc1	.	64.5	.	.	.	+
COc1ccccc1NC(=O)c1cc2c(s1)-c1ccccc1S(=O)(=O)C2	.	52	.	.	.	.
CCOC(=O)c1cc(-c2ccc(/C=C3/C(=O)NC(=O)C(C#N)=C3C)o2)ccc1Cl	.	80.9	.	.	.	+
CCN1CCCc2cc(CN(CCN3CCOCC3)C(=S)Nc3cc(F)cc(F)c3)ccc21	.	55	.	.	.	.
COc1ccc(/C(C)=N/NC(=S)NCc2ccco2)cc1	.	.	.	.	.	/
COc1cccc(OCc2cc(C(=O)N(C)Cc3nccn3C)no2)c1	/	/	.	?	/	/
Cc1ccnc(NC(=O)C2CCN(S(=O)(=O)c3ccc(Cl)c(C(F)(F)F)c3)CC2)c1	/	/	.	.	/	/
COC(=O)c1c(C(=O)OC)c2cc(C(=O)c3ccccc3)ccn2c1Cl	.	.	/	29	.	/
CCN1CCc2c(sc(NC(=O)Cc3ccccc3)c2C(N)=O)C1	/	/	.	155	/	/
SMILES	Runt-SMMHC FRET	Hck Nef HTS	CaV13 ICDI inh	RanGTP-Impb inh	Runt-CBFb FRET	Hck-Nef confirm
O=C(Nc1nc2ccsc2c(=O)s1)c1ccco1	.	64.7	.	.	.	.
N#Cc1c2n(c3c(=O)n(CC(=O)c4ccc(Br)cc4)cnc13)CCCC2	.	.	.	.	.	/
CC(C)n1cnc2c(Nc3cccc(F)c3)nc(NCCO)nc21	.	97	.	.	.	+
CC[n+]1ccc(C)c2cc(SC(F)(F)F)ccc21	.	72.3	/	.	.	.
CCCCNc1nc2ccccc2nc1NS(=O)(=O)c1ccc(F)cc1	/	/	.	?	/	/
CCc1nnc(NC(=O)c2ccc(-c3ccccc3F)o2)s1	.	.	136	.	.	/
Cc1ccc(CNc2ncccc2-c2nc3cc(Cl)ccc3o2)cc1	.	66	.	.	.	+
CCO[C@@H]1OC(C(=O)NCc2ccccc2)=C[C@H](c2ccccc2)[C@H]1CCCO	.	.	.	.	.	/
N/C(=N\OC(=O)Cc1cccs1)c1ccc(Cl)cc1	.	.	.	.	.	/
CSc1nc2ccc(NS(=O)(=O)c3ccc([N+](=O)[O-])cc3)cc2s1	.	.	.	.	.	/
CSc1ncc2ncn(C3OC(CO)C(O)C3O)c2n1 (stereo unspecified)	.	.	.	.	.	/
N#C/C(=C\c1cn(CCOc2ccccc2)c2ccccc12)C(=O)NCc1ccco1	.	.	.	.	.	/
COC(=O)c1ccc(NC(=S)NNC(=O)c2ccccc2)cc1	.	.	.	.	.	/
Cc1ccc(C2=NOC(=O)/C2=C\C=C\c2ccccc2)cc1	.	56.0	.	.	.	.
CCc1cc2c(=O)c(-c3nc4ccccc4n3C)c(C)oc2c(CN(CC)CC)c1O	.	.	.	.	.	/
COc1ccc(NC(=S)N2CCCCC2c2cccnc2)cc1 (stereo unspecified)	.	.	.	.	.	/
COc1cccc(Nc2ncc(C#N)c(N)n2)c1	.	56.6	.	.	.	+
Cn1c(/C=C(\C#N)C(N)=S)ccc1-c1ccc(Br)cc1	92	.	.	/	89	/
CC(NC(=O)C(=O)N/N=C\c1ccc([N+](=O)[O-])cc1)c1ccccc1 (stereo unspecified)	.	.	.	.	.	/
O=C1/C(=C/c2ccco2)SC(=S)N1c1cccnc1	.	90	.	.	.	.
Cc1ccc(-c2csc3nc(-c4ccncc4)[nH]c(=O)c23)cc1	.	.	.	.	.	/
Cc1cc(C)c2cc(C#N)c(NCCNC(=S)NCCCN3CCOCC3)nc2c1	.	.	.	.	.	/
C=CCNC(=O)c1c(N)n(-c2ccc3c(c2)OCO3)c2nc3ccccc3nc12	.	.	/	.	.	/
Cc1ccc(-c2csc3ncnc(Nc4ccc(C(=O)O)cc4)c23)cc1	.	54.8	.	.	.	.
O=C(Nc1cccc(-c2nc3cccnc3s2)c1)C1c2ccccc2Oc2ccccc21	.	102.1	.	.	.	+
CCCC1(c2ccccc2)NC(=O)N(C/C=C/Cl)C1=O (stereo unspecified)	/	/	.	.	/	/
N#Cc1c(NC(=O)/C=C/C(=O)O)sc2c1CCN(Cc1ccccc1)C2	/	/	.	141	/	/
COc1ccc(-c2cnnc(N/N=C/c3ccc(-c4ccc([N+](=O)[O-])cc4)o3)n2)cc1	.	84.1	.	/	.	+
Cc1ccc(/C=N/Nc2ccnc3cc(Cl)ccc23)c(C)c1	.	.	.	.	.	/

Screening data as filed in PubChem BioAssay.
